Test system: MS2 coat protein
Assay: apparent Kd, MS2 coat protein; higher = weaker binding; RNA-MaP array; FMN 200 µM where present
Outline: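 On Illumina sequencing-chip clusters, designs were transcribed by stalled E. coli RNA polymerase and titrated with SNAP-549-labelled MS2 coat protein (0.7 or 1.5 nM, doubling to 3 µM), without and then with constant ligand, in 100 mM Tris-HCl pH 7.5, 80 mM KCl, 4 mM MgCl2, BSA, DTT, yeast tRNA and Tween-20. Apparent Kd is the median of filtered per-cluster curve fits to green signal normalised to red-channel RNA signal and control-cluster median Fmax.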

[1] = designed as: ON switch for flavin mononucleotide, no ligand
[2] = ligand present: flavin mononucleotide, designed as: ON switch for flavin mononucleotide
[3] = designed as: OFF switch for flavin mononucleotide, no ligand
[4] = ligand present: flavin mononucleotide, designed as: OFF switch for flavin mononucleotide

Sequence	apparent Kd [1] [nM]	apparent Kd [2] [nM]	apparent Kd [3] [nM]	apparent Kd [4] [nM]
GCCCGGCCCGGGCCCACGGCAUCACAGGAUAUGCCGAUCACAUGAGGAUCACCCAUGUCAACUCCGCAGAAGGGUGAUAUCGUG	322	33.2		
CUUACGCGAGGAUAUACAUGAGGAUCACCCAUGUAACGGUGUGUAAUAUAUAUUGCGUGUAGAAGGUGUGUGGG			87	101
AAGUCGUUAGGAUAUACAUGGAUAUACAUUUAUGUAGAACUACAUGAGGAUCACCCAUGUAGAAGGAACGAAUA			38.2	54
CCUGUCGUAUGAGGAUAUGGUCAGCUUUGCUGACCAGAAGGCAUGUCAAUAGACAUGAGGAUCACCCAUGUAGUAAAGACAGGA	381	40.1		
UUGUACCGGUGAGGAUAUUUUUGAUAGAACUUUAUGAUAUACAUGAGGAUCACCCAUGUUACUUUAAAGAAGGCAUCGGAUUAU			19.4	15.3
AUUAAUUAAUUAAUACAUGAGGAUCACCCAUGUAAUAAGAUCUAGGAUAUCAGCUCGUUUAGAGCUGAGAAGGAGAUCACAUGU	42.6	37.2		
AAAACGUCAGGAUAUCCAAUAUAUGACAUGAGGAUCACCCAUGUUUCCACUCGUACCUCCGGAGAAGGGACAAAUA			41.5	34
UAUUAGUGAGGAUAUGAGUCGUAGAACAAUAGUACUACGUCUCAGAAGGUACAUGAGGAUCACCCAUGUUUCUC			20	23.8
UGUUUAUAUGAAGGAUAUACUUAACAUGAGGAUCACCCAUGUGGUGUUGUGAGUGAGUGAGUUUAGUAGAAGGUCAAUUAUUUU			286	643
GAGUAGUUAAAAGGAUAUUGAUUAUUGUAGGAUCAAGAAGGUUUUAACAUGAGGAUCACCCAUGUAGGACUAUUCCUGUGUAUC	16.5	14.8		
GCAGCGUAUGUAGGAUAUCGGUCAGUCUCUGAUCGAGAAGGACAUGAGGAUCACCCAUGUAAAUUACCGACUUUGUCGGGCUGC			7.14	9.62
CCUCCACAUGAGGAUCACCCAUGUCAGGAUAUCGUGUGUUUUUUUUCGGUCUUUCGUGCGAGAAGGGACGUCUG			27.4	29.9
CAUUAAUUGAUUAUUGUAUUUAUACAGGAUAUGUAACAUGAGGAUCACCCAUGUAUACAUGGGAAACAGAAGGGUAUUUAAAGA			34.7	25.3
UCUGUUUUGCGAGGAUAUCGACCAUUCCUCUUAACAUGAGGAUCACCCAUGUGCUAAUCCUACAACGAGAAGGCGCUCAUACUC			250	348
AUUAUACAUGAGGAUCACCCAUGUAAUUAAUUAAUUAAGAUCAAGGAUAUCAGCUCGAUUAGAGCUGAGAAGGUGAUCACAUGU	402	292		
UGUAUUAACGGAGGAUAUCGAUAUCAAACAUGAGGAUCACCCAUGUUGAGGAUCACCCAUGUCCAUGAGAAGGCCGGCGUACUC	41.8	32.9		
UUACGUCACAUUUACAUGAGGAUCACCCAUGUCGAAAGACAUGAGGAUAUGCUACCUAAUUGGUAGCAGAAGGCAUGGACGUCG	834	81.1		
AUAUCCGAAGCAGGAUAUCGGCAAGGUGUCGAGGUAGAGCGUACUCACAUGAGGAUCACCCAUGUCGAGAAGGGCUACAGGAUG			16.8	72.4
GUGCCUUGGGAGAAGGCAGUAUGCAAAGCAUCCUGAGGAUAUUCAUACCGGAAACGGACAUGAGGAUCACCCAUGUGGCACAAA	864	57		
UUGGACGUCAUAGGAUAUGUAGGAUAUUCCUACAUGAGGAUCACCCAUGUUGACAUGGAAGAAGGACAGAAGGACGAUGUCCAU	665	10.7		
GGCUCCGCUCGAGGAUAUAGCUGCAUGUAGUGUCCUGAGGCACAUGAGGAUCACCCAUGUGUAGGCUAGAAGGCGACGGACACU			8.81	26.2
AAAGAGGCGGAUCGCAACUACCAGCAGGAUAUGGGUGUUUUUACAUGAGGAUCACCCAUGUACAUCUAGAAGGGUUGGGUGUCC	576	76.6		
GUAGCAUACAGAGGAUAUUCAAAACCGGAAACGGACAUGAGGAUCACCCAUGUGGCGAAAGCCUGGGAGAAGGCUGAAUGCUAC	28.6	14.2		
UUAGCAUACCGAGGAUAUUCAUAUAAUAAAUAAACAUGAGGAUCACCCAUGUGGCGAAAGCCUAGGGAGAAGGCGGAAUGCUAA	220	21.9		

Sequence	apparent Kd [1] [nM]	apparent Kd [2] [nM]	apparent Kd [3] [nM]	apparent Kd [4] [nM]
UUGAAGAACUAAGGAUAUUGAAUACAUAUGUUUAACAUGAGGAUCACCCAUGUGGGUUGCGGUAUCGAGAAGGUAGAUUACUAG	115	104		
GCUGACGUAGGAUAUCAAUAGCCUCACAUGAGGAUCACCCAUGUCGGUAGGUGUACUGGAUGAGAAGGACGUCGUU			38.3	23.9
CAGCGACAUGGAGGAUAUAGGGCCCAAGGGCACCUAGAAGGCCAAAAGCAGACAGGUCACAUGAGGAUCACCCAUGUACGCCAG	241	16.3		
AUGUAGGAAGGAUAUAUAUGGAGCAUGCGUCUCUGAACAUUACAUGAGGAUCACCCAUGUAGAAGGUCCGCGGA			24.1	33.1
CCGUAAUAUGGAGGAUAUGGAGCCUUAUUGGCUCCAGAAGGUCAUAAAACAUGAGGAUCACCCAUGUCGGCGGUCAAUAGACCG	55.7	20.5		
UUAAAUCAUGUAGGAUAUGCAUGGCGAAGCUACGCAGAAGGACAUGAGGAUCACCCAUGUUAUAGCGUCUGGAAACAGAUGCAA			101	177
UGGUGCUAGGGAGGAUAUGGGAAGAUACAUGAGGAUCACCCAUGUUUAAGAAUGCCGAGAGGCAACUAGAAGGCCCUAGUACCU	457	20.9		
GGUCCAUCUGUUAGGAUAUGCUUUGGGCUUCCGCAGUAGAAGGAACAUGAGGAUCACCCAUGUCCGAUGCCGUC			25.1	30.3
AAAAUGUGAGGAUAUGCGAAGGCGUCUGAUAGACGAGGCUAGCAGAAGGCACAUGAGGAUCACCCAUGUCCAAA			40.3	60.3
CACACCGUAGGAGGAUAUCCCUGGACAUGAGGAUCACCCAUGUUUAGCCCGUCCUCAUGUUAGUCGGAGAAGGCCUAGUGGUCG			36.7	37.6
UGGUACAUCGGAGGAUAUCAUGUAAAUACAUGAGGAUCACCCAUGUCGUACGAGAGUACGGAGAUUGAGAAGGCCGAUGUACCU	25.7	15		
AACGCGUCAGGAUAUGCCAUAAAUUACCUAAUACAACCAUAGCAGAAGGGACAUGAGGAUCACCCAUGUAAAUA			32.1	25.2
GAUUCGGGAGGAUAUACAUGAGGAUCACCCAUGUAUAUAUAAUAUAUUAAAUUAUCAUGUAGAAGGUUUGGGUC			24.2	23.4
GUCGGAAACGACAAUGAUAGGACUGAGGAUAUACAUAAAUAAAUCCUUACAUGAGGAUCACCCAUGUAGAAGGCAGUCCUAUCU			47.2	590
CCGGAAGUACAGGAUAUCGUAACGGAAACGUUACGAGAAGGGUAUACAUGAGGAUCACCCAUGUGUCCUACCGG			28.3	26.6
UUUUAGGGAGGAUAUACAUUUUUUUUAUUAUCCUCAUUAAUACAUGAGGAUCACCCAUGUAGAAGGCCCAUUUU			39.2	164
AUACCUUAUGAGAAGGCGAUCAUGAAACAUGAUCGAGGAUAUCAUGUAAACAUGAGGAUCACCCAUGUAUGGGUAUUAUGGUAC	28.4	9.72		
GCCUUAUCUGUCAGGAUAUACAAUAUUUUUUUUUUGUAGAAGGGACAUGAGGAUCACCCAUGUACAUUACAUUG			31.3	71.8
UCACGUCACCAAGGAUAUACCCGAAGAUCCAUGGUAGAAGGUGGUGACAUGAGGAUCACCCAUGUCCGCGCGGACAAGUGUGUU			118	26.7
ACGCGAUGGGAGAAGGUACUUUAAGAAUUUUACACAUGAGGAUCACCCAUGUAAGGAUAUCCCAUCGUUAAAUAUUAUACAGCA			6.56	5.77
ACAUGGAAUACAGGAUAUGUAAGUUUUAAGUAGAUUGGUUAUUACUUUACUACAGAAGGGUAAUACAUGAGGAUCACCCAUGUA	16.9	12.2		
UGGUACUACGGAGGAUAUCAUGUAAAUACAUGAGGAUCACCCAUGUCGUACGAGAGUACGGAGAUUGAGAAGGCCGUAGUACCU	25.6	15.6		
GCGAUUAAGUAGAAGGUACGAUAUAUAUCAUUGUAAGGAUAUACUUACAUGAGGAUCACCCAUGUUAAAGGUUAUAAUAAUCGC	94.6	28		
ACGUGACGGUGCGCGAGUGGACGGAGAAGGCAGACAUGAGGAUCACCCAUGUGAGCCUGCUAUUCUGAGGAUAUCCGUCCGCUC			38.8	257
